Laboratory results: article PMC10655810 (Journal of Agricultural and Food Chemistry, 2023)

Key:
RmuAP1CD = test: Effects of chemicals; format: biochemical, Rhodotorula mucilaginosa; details: same test as Table 1; preincubation 37 °C, 3 h; BSA, pH 2.5
In short: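 Residual activity was then measured with 10 μg enzyme and 5 mg BSA per 1 mL at pH 2.5 for 1–1.5 h. The reaction was stopped with cold TCA (10% w/v final), centrifuged, and supernatant A280 read. Triplicate.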

pepsin = pepsin (Sus scrofa, UniProt P00791); test: biochemical; parameters: species or system porcine; details: for Proteolytic activity of pepsin (residual activity): pH 2.5
BSA = details: cited from earlier work
[1] = BSA denatured by 10 min preincubation at pH 0.8

Sequence of pepsin (P00791 60-385): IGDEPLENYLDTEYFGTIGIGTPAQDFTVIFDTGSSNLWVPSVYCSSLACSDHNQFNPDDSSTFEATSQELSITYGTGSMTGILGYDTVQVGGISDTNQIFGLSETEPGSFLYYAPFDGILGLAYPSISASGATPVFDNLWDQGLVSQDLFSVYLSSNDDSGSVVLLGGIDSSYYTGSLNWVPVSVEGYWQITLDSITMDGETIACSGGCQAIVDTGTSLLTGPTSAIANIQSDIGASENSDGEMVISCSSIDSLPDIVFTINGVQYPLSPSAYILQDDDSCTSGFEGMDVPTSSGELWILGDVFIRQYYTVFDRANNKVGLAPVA

O=C(O)CN(CCN(CC(=O)O)CC(=O)O)CC(=O)O [EDTA, ethylenediaminetetraacetic acid]
Effect on the proteolytic activity of RmuAP1CD (in words) (RmuAP1CD): unaffected | remaining activity at 5000 µM (pepsin; pH 2.5, read-out: Proteolytic activity of pepsin (residual activity)): 95 ± 2.5%

O=S(=O)(F)Cc1ccccc1 [PMSF, phenylmethylsulfonyl fluoride]
Effect on the proteolytic activity of RmuAP1CD (in words) (RmuAP1CD): unaffected

CCCCCCCCCCCCOS(=O)(=O)[O-].[Na+] [SDS, sodium dodecyl sulfate]
Effect on the proteolytic activity of RmuAP1CD (in words) (RmuAP1CD): moderately inhibited | Proteolytic activity of pepsin (residual activity) (pepsin): 30 ± 4.0%

OCCS [β-ME, β-mercaptoethanol]
Effect on the proteolytic activity of RmuAP1CD (in words) (RmuAP1CD): did not influence the peptidase activity | Proteolytic activity of pepsin (residual activity) (pepsin): 90 ± 1.0%

Triton X-100
Effect on the proteolytic activity of RmuAP1CD (in words) (RmuAP1CD): moderately inhibited

pepsin
Activity of pepsin on HCl-denatured BSA at pH 4.5 (BSA; [1]): 65% | pH of peak activity of pepsin on HCl-denatured BSA (BSA; [1]): 3.0 | Optimum pH of pepsin for BSA (BSA; native BSA, pH 1.0 to 5.5): about 1.7 | Activity of pepsin on BSA at pH 4.0, of its peak value (BSA; native BSA): 10%

pepstatin A
Effect on the proteolytic activity of RmuAP1CD (in words) (RmuAP1CD): drastically inhibited
